T cruzi growth-1: inhibitors of T. cruzi proliferation; T. cruzi beta-gal in NIH3T3, GalScreen luminescence, 90 h; inhibition, % at 8.34 µM; 5.9% of 77,000 active;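 active = mean inhibition above about 93%, with at least 55% of replicates each passing it, limit read from the data, passing the limit was not always enough; inconclusive = only one of those two conditions holds; inactive = neither condition holds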
KDM4C inh: inhibitors of human demethylase GASC-1 KDM4C; Q9H3R0; GST-KDM4C 2-372, H3K9me3 peptide, LANCE TR-FRET; 0.15% of 96,000 active; AID 720574; inhibition, % at 12.5 µM;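 active = mean replicate inhibition above about 25%, with at least 55% of replicates also reaching it, limit read from the data, passing the limit was not always enough; inconclusive = only one of those two conditions met; inactive = neither condition met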
Target sequence (Q9H3R0 2-372 limits assumed): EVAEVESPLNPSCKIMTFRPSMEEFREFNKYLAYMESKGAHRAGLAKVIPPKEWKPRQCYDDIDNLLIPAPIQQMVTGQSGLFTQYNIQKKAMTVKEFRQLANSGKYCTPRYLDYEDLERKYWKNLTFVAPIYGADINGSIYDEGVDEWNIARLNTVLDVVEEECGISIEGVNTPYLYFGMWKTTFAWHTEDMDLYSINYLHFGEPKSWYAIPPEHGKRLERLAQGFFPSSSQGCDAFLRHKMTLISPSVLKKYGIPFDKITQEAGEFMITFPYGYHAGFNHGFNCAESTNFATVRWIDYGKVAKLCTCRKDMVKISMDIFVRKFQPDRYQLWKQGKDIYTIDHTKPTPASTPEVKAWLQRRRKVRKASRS
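Material: N-terminal GST-fused human GASC-1 (KDM4C) fragment, residues 2-372. Input: 10 nM enzyme. Incubation: enzyme reaction 30 min, then detection 60 min, both room temperature. Doses: one test concentration per compound. Read-out basis: inhibition from TR-FRET ratio decrease. Detection: LANCE TR-FRET, excitation 340 nm, emissions 618 and 671 nm.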
IDH1 R132H inh: inhibitors of human IDH1 R132H | inhibition, % at 10 µM | IDH1 R132H reductase, diaphorase/resazurin fluorescence, 60 min | AID 624101 | 0.18% of 70,000 active; in the data active = inhibition above about 34%; inconclusive = no clear call, values can overlap the other calls; inactive = below about 11%;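 note: 0% = DMSO and 100% = no enzyme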
Target sequence (O75874 whole entry R132H): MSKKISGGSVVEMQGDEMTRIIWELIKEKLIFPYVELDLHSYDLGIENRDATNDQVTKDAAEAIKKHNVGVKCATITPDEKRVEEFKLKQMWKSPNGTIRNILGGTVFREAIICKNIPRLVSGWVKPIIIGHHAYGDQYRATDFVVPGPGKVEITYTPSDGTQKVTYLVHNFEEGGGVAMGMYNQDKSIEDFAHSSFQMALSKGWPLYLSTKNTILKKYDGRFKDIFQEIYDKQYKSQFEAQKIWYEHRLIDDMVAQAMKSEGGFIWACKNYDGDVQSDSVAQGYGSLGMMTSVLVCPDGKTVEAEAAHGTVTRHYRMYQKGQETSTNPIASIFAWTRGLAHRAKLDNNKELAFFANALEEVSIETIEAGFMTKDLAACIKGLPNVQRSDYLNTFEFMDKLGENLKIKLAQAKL
Pf Dd2 inh: P. falciparum Dd2 growth inhibition; SYBR Green, 72 h; stronger effect = lower value; activity change, % at 10 µM; 2.3% of 94,000 active; AID 1159554; in the data active = activity change below about -80%; inconclusive = no clear call, values can overlap the other calls
T cruzi growth-2: blocks T. cruzi growth in NIH3T3 host cells. inhibition, % at 8.35 µM. AID 651739. T. cruzi beta-gal in NIH3T3, GalScreen luminescence, 90 h. shares compounds with T cruzi growth-1. 72% of 5,600 active;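 active = mean replicate inhibition above about 95% and at least 55% of replicates individually reaching it, limit read from the data; inconclusive = only one of the two criteria is met; inactive = neither criterion is met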
T cruzi growth-3: inhibitors of T. cruzi proliferation | shares compounds with T cruzi growth-1 | T. cruzi beta-gal in NIH3T3, GalScreen luminescence, 90 h | inhibition, % at 2.09 µM | 21% of 5,600 active | AID 651740;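 active = mean inhibition above about 95%, with at least 55% of replicates also reaching it, limit read from the data; inconclusive = meets just one of the two conditions; inactive = meets neither condition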;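 note: plate controls were neutral control median for no effect and positive control median for full effect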
3T3 cytotox: cytotoxicity in mouse NIH/3T3 fibroblasts. shares compounds with T cruzi growth-1. NIH/3T3 viability, CellTiter-Glo ATP luminescence, 90 h. cytotoxicity (signal decrease), % at 8.35 µM. 14% of 5,600 active. AID 651742;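 active = mean signal decrease across replicates above about 35% based on untreated-well scatter, with enough replicates individually passing, limit read from the data; inconclusive = no rule stated though some were filed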;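 note: 0% = median of neutral control wells and 100% = median of positive control wells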
NIH3T3 tox 2: NIH/3T3 (mouse) viability loss | shares compounds with T cruzi growth-1 | NIH/3T3 viability, CellTiter-Glo ATP luminescence, 90 h | inhibition, % at 24.9 µM | 56% of 5,600 active | AID 651744;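 active = mean loss of cell viability signal at or above a set limit, and enough replicates individually reaching it; inconclusive = meets only the mean limit or only the replicate share; inactive = meets neither condition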;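 note: 0% = median of neutral control wells and 100% = median of positive control wells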
Numbers without * were called inactive; u = inconclusive; x = no result shown. Only some compounds are listed: those with a hit (about 5.9% of all), similar ones and a draw of the others.

SMILES | T cruzi growth-1 | KDM4C inh | IDH1 R132H inh | Pf Dd2 inh | T cruzi growth-2 | T cruzi growth-3 | 3T3 cytotox | NIH3T3 tox 2
CS(=O)(=O)N(CC(=O)Nc1cc(Cl)ccc1Cl)c1ccc2c(c1)OCCO2 | x | x | 0 | x | x | x | x | x
CO[C@@]1(c2ccc3c(c2)OCO3)OC[C@@H]2[C@@H](c3ccc4c(c3)OCO4)OC[C@@]21O | x | x | 0 | x | x | x | x | x
C[C@@H]1CN([C@H](C)CO)S(=O)(=O)c2ccc(-c3ccccc3F)cc2O[C@H]1CN(C)Cc1ccncc1 | 116* | 0 | 0 | -42 | 99* | 105* | 92* | 103*
O=C(C[C@@H]1CC[C@@H]2[C@H](COC[C@@H](O)CN2C(=O)Nc2ccc(Cl)c(Cl)c2)O1)NCc1ccc(Cl)c(Cl)c1 | 109* | 0 | x | -16 | 91 | 97* | 3 | 90*
O=C(c1ccccn1)N1CC[C@@H]2[C@H](CO)Nc3ccc(C#Cc4cccnc4)cc3[C@@H]21 | u | 2 | x | -54 | 30 | 24 | 12 | u
C[C@H]1CCCCO[C@@H](CN(C)S(=O)(=O)c2cccs2)[C@@H](C)CN([C@@H](C)CO)C(=O)c2cc(NC(=O)Nc3ccc4c(c3)OCO4)ccc2O1 | 111* | 1 | x | -64 | 111* | 48 | 14 | 10
C[C@@H]1CN([C@H](C)CO)C(=O)c2cc(NC(=O)Nc3ccc(C(F)(F)F)cc3)ccc2O[C@@H](C)CCCCO[C@H]1CN(C)Cc1ccc(C(F)(F)F)cc1 | 84 | -2 | 1 | u | x | x | x | x
O=C(Nc1cccc(F)c1)N1CCCCN2[C@@H](CO)[C@H](c3ccc(C#Cc4cccnc4)cc3)[C@@H]2C1 | 103* | -1 | x | -76 | 103* | 79 | 26 | 101*
C[C@@H]1CCCCO[C@@H](CN(C)S(=O)(=O)c2ccc(F)cc2)[C@@H](C)CN([C@H](C)CO)C(=O)c2cc(NC(=O)Nc3ccc(F)cc3)ccc2O1 | -9 | 0 | 2 | -46 | x | x | x | x
CCC(=O)NC[C@H]1[C@H](c2ccc(C3=CCCC3)cc2)[C@@H](CO)N1C(=O)C1CC1 | 44 | 0 | x | -11 | x | x | x | x
CC(C)CC#Cc1ccc2c(c1)O[C@@H](CN(C)C(=O)c1ccncc1)[C@@H](C)CN([C@H](C)CO)S2(=O)=O | 104* | 10 | 2 | -12 | 107* | 73 | 32 | 71*
COc1ccc(/C=N/NC(=O)c2cccc(C(=O)NO)c2)cc1Br | x | x | 0 | x | x | x | x | x
COCC#Cc1ccc([C@H]2[C@@H](CO)N3CCCCN(Cc4cncnc4)C[C@H]23)cc1 | 109* | 0 | x | 28 | 112* | 56 | 17 | 15
COc1ccc(S(=O)(=O)N(C)C[C@H]2OCCCC[C@H](C)Oc3ccc(NS(=O)(=O)c4cccs4)cc3C(=O)N([C@@H](C)CO)C[C@@H]2C)cc1 | 107* | 1 | x | -71 | 112* | 33 | -8 | -8
O=C(Nc1sc2c(c1C(=O)NCc1ccco1)CCCC2)c1ccccc1[N+](=O)[O-] | x | x | 0 | x | x | x | x | x
C[C@H]1CCCCO[C@H](CN(C)Cc2ccc3c(c2)OCO3)[C@@H](C)CN([C@@H](C)CO)C(=O)c2cc(NC(=O)Nc3cccc4ccccc34)ccc2O1 | 64 | -3 | 2 | -76 | x | x | x | x
O=C(CC1(O)C(=O)N(Cc2ccccc2)c2ccc(Cl)cc21)c1ccncc1 (stereo not given) | x | x | 0 | x | x | x | x | x
CCCC(=O)N1CCC2(CC1)CN(Cc1ccccc1F)[C@H](CO)c1c2c2ccc(OC)cc2n1C | x | -1 | x | u | x | x | x | x
COCC(=O)N(C)C[C@@H]1Oc2cc(C#Cc3ccccc3)ccc2S(=O)(=O)N([C@@H](C)CO)C[C@H]1C | u | -1 | 1 | -75 | 60 | 34 | -6 | 21
COC(=O)C[C@H]1CC[C@@H]2[C@H](COc3ccc(NS(=O)(=O)c4cccc(F)c4)cc3C(=O)N2C)O1 | 105* | 0 | x | -26 | -7 | -15 | -5 | -16
COc1ccc(-c2csc(Cc3nc(-c4cc5ccccc5oc4=O)cs3)n2)cc1 | x | x | 0 | x | x | x | x | x
O=C(CC1c2ccccc2Oc2ccccc21)NCCOc1ccccc1Cl | x | x | -1 | x | x | x | x | x
COc1cc2c(c(OC)c1OC)CCc1cc(O)c(O)cc1-2 | x | x | 10 | x | x | x | x | x
C[C@@H]1CN([C@H](C)CO)C(=O)c2cc(NC(=O)Nc3ccc(C(F)(F)F)cc3)ccc2O[C@@H](C)CCCCO[C@H]1CN(C)S(=O)(=O)c1ccc(F)cc1 | 90 | 2 | x | -48 | x | x | x | x
CC(C)(C)OC(=O)N1CCC[C@H]1/C=N/NC(=O)CCCCCC(=O)NO | x | x | 0 | x | x | x | x | x
SMILES | T cruzi growth-1 | KDM4C inh | IDH1 R132H inh | Pf Dd2 inh | T cruzi growth-2 | T cruzi growth-3 | 3T3 cytotox | NIH3T3 tox 2
C[C@@H]1CN([C@@H](C)CO)S(=O)(=O)c2ccc(-c3cccc(F)c3)cc2O[C@@H]1CN(C)S(=O)(=O)c1ccc(F)cc1 | 120 | 0 | x | 1 | x | x | x | x
Cc1ccc(S(=O)(=O)N(C)C[C@@H]2OCCCC[C@H](C)Oc3ccc(NC(=O)NC4CCCCC4)cc3C(=O)N([C@@H](C)CO)C[C@H]2C)cc1 | 29 | -2 | 0 | -80 | x | x | x | x
C[C@H]1CN([C@@H](C)CO)C(=O)c2cc(/C=C/c3ccccc3)cnc2O[C@@H]1CN(C)C(=O)C1CCCCC1 | 99* | 0 | x | -88* | 101* | 61 | 9 | u
O=[N+]([O-])c1nn(-c2ccc(Cl)cc2)n(O)c1=NCC1CCCO1 (stereo not given) | x | x | 0 | x | x | x | x | x
COC(=O)c1ccc(NC(=O)CSc2nnc(-c3cnccn3)n2C)cc1 | x | x | 0 | x | x | x | x | x
COc1cccc(OCC(=O)Nc2ccc(-c3nc4ccccc4o3)cc2)c1 | x | x | 0 | x | x | x | x | x
COc1ccc(S(=O)(=O)N2CCCCN3[C@H](CO)[C@H](c4ccc(C#CC(C)C)cc4)[C@@H]3C2)cc1 | 81 | 0 | x | 9 | x | x | x | x
CC(C)CC#Cc1ccc2c(c1)O[C@@H](CN(C)C(=O)c1ccccc1)[C@H](C)CN([C@@H](C)CO)S2(=O)=O | 116* | -2 | 0 | -69 | 110* | 57 | 39* | 108*
C[C@H](CO)N1C[C@H](C)[C@@H](CN(C)C(=O)Nc2cccc(F)c2)OCc2cn(nn2)CCCC1=O | u | 0 | x | 5 | 109* | 17 | 31 | 15
C[C@@H]1CCCCO[C@@H](CN(C)C(=O)Nc2ccccc2)[C@H](C)CN([C@H](C)CO)C(=O)c2cc(NC(=O)NC3CCCCC3)ccc2O1 | 105* | -1 | -3 | -48 | 101* | 47 | 14 | 11
CCOC(=O)c1c(NC(=S)NCc2ccco2)sc2c1CCCCCC2 | x | x | 0 | x | x | x | x | x
O=C(NC[C@H]1N[C@H](CO)[C@@H]1c1ccc(C2=CCCCC2)cc1)c1ccc(F)cc1 | 96* | 0 | x | -10 | 100* | 51 | -1 | 106*

Screens (PubChem)
